The values that follow come from ChEMBL document CHEMBL1135831, “Expansion of structure-activity studies of piperidine analogues of 1-[2-(diphenylmethoxy)ethyl]-4-(3-phenylpropyl)piperazine (GBR 12935) compounds by altering substitutions in the N-benzyl moiety and behavioral pharmacology of selected molecules” (J Med Chem, 2002).

Experiment [1] deals with Norepinephrine transporter (Rattus norvegicus, UniProt Q9WTR4). Briefly: Inhibition of [3H]- […] binding to Norepinephrine transporter.
For experiment [2], the species on record is Rattus norvegicus. Briefly: Inhibition of [3H]- DA (Dopamine) uptake in rat striatal synaptosomes. It is filed as functional. The conditions noted are these: Brain.
Experiment [3] deals with Sodium-dependent serotonin transporter (Rattus norvegicus, UniProt P31652). The experiment in a line: Inhibition of [3H]- citalopram binding to Serotonin transporter.
Sodium-dependent serotonin transporter, sequence (P31652 whole entry): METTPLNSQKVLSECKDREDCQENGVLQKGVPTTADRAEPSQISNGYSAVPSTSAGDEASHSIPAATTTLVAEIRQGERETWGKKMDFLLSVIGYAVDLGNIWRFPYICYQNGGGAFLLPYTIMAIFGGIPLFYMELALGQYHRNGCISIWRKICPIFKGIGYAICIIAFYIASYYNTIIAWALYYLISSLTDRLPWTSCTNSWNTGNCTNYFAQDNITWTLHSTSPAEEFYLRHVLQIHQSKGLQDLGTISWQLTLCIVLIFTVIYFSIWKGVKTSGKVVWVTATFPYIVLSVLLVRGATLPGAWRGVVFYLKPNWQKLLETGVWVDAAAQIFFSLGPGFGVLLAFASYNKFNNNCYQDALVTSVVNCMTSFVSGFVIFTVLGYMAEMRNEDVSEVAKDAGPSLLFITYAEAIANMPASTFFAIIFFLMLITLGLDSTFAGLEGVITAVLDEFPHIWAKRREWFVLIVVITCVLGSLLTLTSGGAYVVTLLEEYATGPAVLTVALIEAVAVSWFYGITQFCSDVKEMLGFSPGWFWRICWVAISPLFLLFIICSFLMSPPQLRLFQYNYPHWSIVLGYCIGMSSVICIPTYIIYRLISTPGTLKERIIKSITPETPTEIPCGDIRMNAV
The target of experiment [4] is Monoamine transporters; Norepininephrine & dopamine (Rattus norvegicus) (UniProt P23977+Q9WTR4). Briefly: Selectivity ratio against dopamine and norepinephrine transporter binding. It is filed as protein assay. In short, it runs like this: (§1)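 Ratio of radioligand binding values: SERT ([³H]citalopram) or NET ([³H]nisoxetine) over DAT ([³H]WIN 35,428). Binding 0–4 °C, 2 h (DAT, SERT) or 3 h (NET), final Na⁺ 30 mM (DAT, SERT) or 225 mM (NET); each value from three independent experiments in triplicate.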

For experiment [5], the target named is Monoamine transporters; serotonin & dopamine (Rattus norvegicus) (UniProt P31652+P23977). Briefly: Relative binding to serotonin and dopamine transporters. The class given is protein assay. Summed up:
as §1

Experiment [6] can be described thus: Selectivity ratio 3[H]DA uptake /DAT binding.
Experiment [7] addresses Sodium-dependent dopamine transporter (Rattus norvegicus, UniProt P23977). The experiment in a line: Inhibition of 3[H] WIN-35 428 binding to Dopamine transporter (DAT).
The species named for experiment [8] is Rattus norvegicus. Briefly: Concentration causing 50% Inhibition of [3H]- DA (Dopamine) uptake in rat striatal synaptosomes. The conditions noted are these: Brain. It is filed as functional.

Norepinephrine transporter, sequence (Q9WTR4 whole entry): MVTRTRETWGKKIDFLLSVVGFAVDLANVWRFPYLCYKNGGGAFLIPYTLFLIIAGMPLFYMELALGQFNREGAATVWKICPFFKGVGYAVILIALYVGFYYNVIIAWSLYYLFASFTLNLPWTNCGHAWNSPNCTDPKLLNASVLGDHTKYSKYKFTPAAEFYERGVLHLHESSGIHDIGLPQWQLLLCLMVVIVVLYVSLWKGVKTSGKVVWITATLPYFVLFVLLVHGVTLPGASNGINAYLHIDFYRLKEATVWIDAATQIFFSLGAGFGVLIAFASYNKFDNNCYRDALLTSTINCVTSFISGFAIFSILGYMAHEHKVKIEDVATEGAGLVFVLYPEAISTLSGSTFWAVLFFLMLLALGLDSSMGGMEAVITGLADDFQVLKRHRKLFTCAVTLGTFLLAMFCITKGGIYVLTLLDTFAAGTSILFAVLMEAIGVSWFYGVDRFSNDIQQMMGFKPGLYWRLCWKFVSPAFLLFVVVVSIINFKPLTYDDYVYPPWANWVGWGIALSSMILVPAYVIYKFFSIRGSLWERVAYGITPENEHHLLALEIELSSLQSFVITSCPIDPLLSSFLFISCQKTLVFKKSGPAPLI
Sodium-dependent dopamine transporter, sequence (P23977 whole entry): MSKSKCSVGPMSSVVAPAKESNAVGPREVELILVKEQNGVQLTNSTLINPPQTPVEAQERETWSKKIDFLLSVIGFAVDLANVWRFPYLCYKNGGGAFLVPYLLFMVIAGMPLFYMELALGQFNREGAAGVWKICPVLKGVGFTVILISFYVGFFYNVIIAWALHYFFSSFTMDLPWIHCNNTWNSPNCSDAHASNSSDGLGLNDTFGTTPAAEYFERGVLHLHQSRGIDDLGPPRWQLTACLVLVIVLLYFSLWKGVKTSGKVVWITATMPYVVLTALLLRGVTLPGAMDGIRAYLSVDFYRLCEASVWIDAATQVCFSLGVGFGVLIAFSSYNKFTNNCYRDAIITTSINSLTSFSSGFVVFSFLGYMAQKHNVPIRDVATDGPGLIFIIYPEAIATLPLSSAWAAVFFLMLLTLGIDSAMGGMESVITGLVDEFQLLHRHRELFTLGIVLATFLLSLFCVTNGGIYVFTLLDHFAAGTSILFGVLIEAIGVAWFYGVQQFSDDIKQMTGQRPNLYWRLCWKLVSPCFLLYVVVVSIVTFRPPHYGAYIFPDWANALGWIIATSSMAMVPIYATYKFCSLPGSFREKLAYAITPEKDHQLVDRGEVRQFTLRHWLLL
Monoamine transporters; serotonin & dopamine (Rattus norvegicus), sequence (P23977 whole entry, looked up): as the sequence (P23977 whole entry) above
Monoamine transporters; serotonin & dopamine (Rattus norvegicus), sequence (P31652 whole entry, looked up): as the sequence (P31652 whole entry) above

Turning to `COc1cccc(CN2CCC(CCOC(c3ccccc3)c3ccccc3)CC2)c1`, the IC50 in experiment [1] worked out at 0.472 µM; in the experiment filed under Rattus norvegicus [2] it was 0.00668 µM; in experiment [3], 1.08 µM. Also, the Ratio in experiment [4] came to 24; in experiment [5] it was 55; in experiment [6] it was 0.34.

On to `C=C(C)c1ccc(CN2CCC(CCOC(c3ccccc3)c3ccccc3)CC2)cc1`, for which the IC50 in experiment [7] was 0.0116 µM; in experiment [1], 0.832 µM; in the experiment filed under Rattus norvegicus [8] it was 0.0031 µM; in experiment [3], 1.03 µM. The results for the Ratio in experiment [4], in experiment [5] and in experiment [6] were 72, 88 and 0.26, respectively.

As for `COC(=O)c1ccc(CN2CCC(CCOC(c3ccccc3)c3ccccc3)CC2)cc1`, the 50% inhibitory concentration (IC50) in experiment [7] turned out to be 0.00823 µM; in the experiment listed under Rattus norvegicus [8], 0.00194 µM; in experiment [3], 0.924 µM. In addition, the results for the Ratio in experiment [5] and in experiment [6] were 110 and 0.23, respectively.

Regarding `CC#Cc1ccc(CN2CCC(CCOC(c3ccccc3)c3ccccc3)CC2)cc1`, the 50% inhibitory concentration (IC50) in experiment [7] was determined as 0.0651 µM; in experiment [1], 1.17 µM; in experiment [3] it was 2.41 µM. The Ratio in experiment [4] was found to be 18; in experiment [5], 37.

As for `C#Cc1ccc(CN2CCC(CCOC(c3ccccc3)c3ccccc3)CC2)cc1`, the 50% inhibitory concentration (IC50) stood at 0.0041 µM in experiment [7], 0.76 µM in experiment [1], 0.00481 µM in the experiment filed under Rattus norvegicus [8] and 1.04 µM in experiment [3]. In addition, the Ratio in experiment [4] came to 180; in experiment [5], 250; in experiment [6], 1.2.

On to `Oc1cccc(CN2CCC(CCOC(c3ccccc3)c3ccccc3)CC2)c1`, for which the concentration for half-maximal inhibition (IC50) in experiment [1] was found to be 0.678 µM; in the experiment listed under Rattus norvegicus [2] it was 0.0104 µM. Besides, the Ratio in experiment [4] came to 47; in experiment [5] it was 69; in experiment [6], 0.72.

For the compound `C=Cc1ccc(CN2CCC(CCOC(c3ccccc3)c3ccccc3)CC2)cc1`, the half-maximal inhibitory concentration (IC50) in experiment [7] was found to be 0.00296 µM; in experiment [1], 0.715 µM; in the experiment filed under Rattus norvegicus [8] it was 0.00108 µM; in experiment [3], 1.47 µM. The Ratio is 240 in experiment [4], 500 in experiment [5] and 0.36 in experiment [6].

As to `Oc1ccc(CN2CCC(CCOC(c3ccccc3)c3ccccc3)CC2)cc1`, the 50% inhibitory concentration (IC50) in experiment [7] is 0.24 µM; in experiment [1], 3.34 µM; in experiment [3], 4.33 µM. The values for the Ratio in experiment [4] and in experiment [5] were 14 and 18, respectively.

As to `Ic1ccc(CN2CCC(CCOC(c3ccccc3)c3ccccc3)CC2)cc1`, the half-inhibitory concentration (IC50) in experiment [1] is 1.15 µM; in the experiment filed under Rattus norvegicus [8] it was 0.00201 µM. In addition, the Ratio in experiment [4] stood at 1200; in experiment [5] it was 3040; in experiment [6], 2.1.

For orientation: IC50 means the concentration that inhibits the measured activity by half. A higher IC50 goes with weaker potency in that assay.
